Tests used:
Type in all cases: functional
Schistosoma mansoni [1] = assay: Percent [3H]uridine incorporation relative to control at 50 ug/mL against hycanthone-sensitive schistosomes (% worms surviving in culture)
Summary of the method: (§1)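 Hycanthone-sensitive Schistosoma mansoni worms exposed to compound in vitro. [3H]uridine incorporation into the worms was measured and expressed relative to untreated controls. Worm survival in culture was scored in parallel.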

Schistosoma mansoni [2] = assay: Percent [3H]uridine incorporation relative to controls for a dose of 75 ug/mL against hycanthone-resistant schistosomes
Schistosoma mansoni [3] = assay: Percent [3H]uridine incorporation relative to controls for a dose of 100 ug/mL against hycanthone-resistant schistosomes
Schistosoma mansoni [4] = assay: Percent [3H]uridine incorporation relative to controls for a dose of 100 ug/mL against hycanthone-sensitive schistosomes.(% warms surviving in culture).; summary of the method: as §1
Schistosoma mansoni [5] = assay: Percent [3H]uridine incorporation relative to controls for a dose of 50 ug/mL against hycanthone-resistant schistosomes
Schistosoma mansoni [6] = assay: Percent [3H]-uridine incorporation relative to controls for a dose of 100 ug/mL against hycanthone-sensitive schistosomes (% warms surviving in culture).; summary of the method: as §1
[7] = in the assay text read “at 75 ug/mL” for “at 50 ug/mL”

Row | SMILES | Incorporation (Schistosoma mansoni [1]; [7]) | Incorporation (Schistosoma mansoni [2]) | Incorporation (Schistosoma mansoni [1]) | Incorporation (Schistosoma mansoni [3]) | Incorporation (Schistosoma mansoni [4]) | Incorporation (Schistosoma mansoni [5]) | Incorporation (Schistosoma mansoni [6])
1 | CC(C)NCC1CCc2cc(/C=N/NS(=O)(=O)c3ccc([N+](=O)[O-])cc3)c([N+](=O)[O-])cc2N1 (stereo not drawn) | 49% | 96% | – | – | – | – | –
2 | Cc1ccc(S(=O)(=O)N/N=C/c2cc3c(cc2[N+](=O)[O-])NC(CNC(C)C)CC3)cc1 (stereo not drawn) | – | – | 60% | 100% | 32% | 102% | –
3 | CNC(=O)OCc1cc2c(cc1[N+](=O)[O-])NC(CNC(C)C)CC2 (stereo not drawn) | – | – | 22% | 100% | – | 100% | 21%
4 | COc1ccc(S(=O)(=O)N/N=C/c2cc3c(cc2[N+](=O)[O-])NC(CNC(C)C)CC3)cc1 (stereo not drawn) | 53% | 106% | – | – | – | – | –
5 | Cc1cc(C)c(S(=O)(=O)N/N=C/c2cc3c(cc2[N+](=O)[O-])NC(CNC(C)C)CC3)c(C)c1 (stereo not drawn) | – | – | 24% | 100% | 20% | 100% | –
6 | CC(C)NCC1CCc2cc(CO)c([N+](=O)[O-])cc2N1 (stereo not drawn) [OXAMNIQUINE] | – | – | 14% | – | – | 97% | –

Reference: ChEMBL document CHEMBL1124185, “Studies on some derivatives of oxamniquine” (1988)
